Assay outcomes deposited in PubChem by Broad Institute.
T cruzi growth-1 = T. cruzi proliferation inhibition. T. cruzi beta-gal in NIH3T3, GalScreen luminescence, 90 h. inhibition, % at 8.34 µM. 77,000 compounds, 5.9% hits;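 active means mean inhibition above about 93%, with at least 55% of replicates each passing it, limit read from the data, passing the limit was not always enough; inconclusive means only one of those two conditions holds; inactive means neither condition holds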
IDH1 mut inh = blocks human IDH1 R132H reductase activity | 70,000 compounds, 0.18% hits | inhibition, % at 10 µM | AID 624101 | O75874 | diaphorase/resazurin fluorescence, 60 min; in the data active means inhibition above about 34%; inconclusive means no clear call, values can overlap the other calls; inactive means below about 11%;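 further: 0% = DMSO and 100% = no enzyme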
GASC1 inh = KDM4C (human) demethylase inhibition. GST-KDM4C 2-372, H3K9me3 peptide, LANCE TR-FRET. 96,000 compounds, 0.15% hits. AID 720574. inhibition, % at 12.5 µM;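 active means mean replicate inhibition above about 25%, with at least 55% of replicates also reaching it, limit read from the data, passing the limit was not always enough; inconclusive means only one of those two conditions met; inactive means neither condition met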
Target sequence (Q9H3R0 2-372 limits assumed): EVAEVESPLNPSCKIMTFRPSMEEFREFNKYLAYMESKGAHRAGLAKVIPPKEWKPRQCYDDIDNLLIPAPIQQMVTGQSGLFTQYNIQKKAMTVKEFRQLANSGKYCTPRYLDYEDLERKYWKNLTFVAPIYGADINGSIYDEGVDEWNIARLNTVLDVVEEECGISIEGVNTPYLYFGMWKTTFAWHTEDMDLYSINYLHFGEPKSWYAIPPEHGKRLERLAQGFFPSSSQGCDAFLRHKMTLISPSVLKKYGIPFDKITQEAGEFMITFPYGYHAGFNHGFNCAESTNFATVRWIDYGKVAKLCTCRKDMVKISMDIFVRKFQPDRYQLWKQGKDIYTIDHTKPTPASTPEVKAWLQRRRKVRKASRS
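System: N-terminal GST-fused human GASC-1 (KDM4C) fragment, residues 2-372 / Amount: 10 nM GST-KDM4C in enzyme reaction / Also added: H3K9me3 peptide with Fe(II)/2OG / Times: 30 min demethylation and 1 h detection at room temperature / Signal: LANCE TR-FRET / Read-out basis: Fall in 671/618 emission ratio as inhibition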
T cruzi growth-2 = Trypanosoma cruzi proliferation inhibition; inhibition, % at 8.35 µM; AID 651739; 5,600 compounds, 72% hits; shares compounds with T cruzi growth-1; T. cruzi beta-gal in NIH3T3, GalScreen luminescence, 90 h;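 active means mean replicate inhibition above about 95% and at least 55% of replicates individually reaching it, limit read from the data; inconclusive means only one of the two criteria is met; inactive means neither criterion is met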
T cruzi growth-3 = inhibitors of T. cruzi proliferation; shares compounds with T cruzi growth-1; T. cruzi beta-gal in NIH3T3, GalScreen luminescence, 90 h; inhibition, % at 2.09 µM; 5,600 compounds, 21% hits; AID 651740;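 active means mean inhibition above about 95%, with at least 55% of replicates also reaching it, limit read from the data; inconclusive means meets just one of the two conditions; inactive means meets neither condition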;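 further: plate controls were neutral control median for no effect and positive control median for full effect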
3T3 cytotox = kills mouse NIH/3T3 fibroblasts | shares compounds with T cruzi growth-1 | NIH/3T3 viability, CellTiter-Glo ATP luminescence, 90 h | cytotoxicity (signal decrease), % at 8.35 µM | 5,600 compounds, 14% hits | AID 651742;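 active means mean signal decrease across replicates above about 35% based on untreated-well scatter, with enough replicates individually passing, limit read from the data; inconclusive means no rule stated though some were filed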;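 further: 0% = median of neutral control wells and 100% = median of positive control wells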
3T3 cytotox 2 = kills mouse NIH/3T3 fibroblasts | inhibition, % at 24.9 µM | shares compounds with T cruzi growth-1 | AID 651744 | 5,600 compounds, 56% hits | NIH/3T3 viability, CellTiter-Glo ATP luminescence, 90 h;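 active means mean loss of cell viability signal at or above a set limit, and enough replicates individually reaching it; inconclusive means meets only the mean limit or only the replicate share; inactive means meets neither condition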;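 further: 0% = median of neutral control wells and 100% = median of positive control wells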
Numbers without * were called inactive; ? = inconclusive; · = no result given; ! = not active in a repeat. The full list was thinned out, with hits kept by preference.

SMILES	T cruzi growth-1	IDH1 mut inh	GASC1 inh	T cruzi growth-2	T cruzi growth-3	3T3 cytotox	3T3 cytotox 2
N#C[C@@H]1N[C@H](CO)[C@@H]1c1ccc(C#CC2CCCC2)cc1	34.2	·	1.5	·	·	·	·
O=C(c1ccccn1)N1CC[C@@H]2[C@H](CO)Nc3ccc(-c4ccccc4)cc3[C@@H]21	90.9	·	1.8	·	·	·	·
N#C[C@H]1[C@H](c2ccc(-c3cccc(F)c3)cc2)[C@H](CO)N1S(=O)(=O)c1cccc(F)c1	96.2*	·	-1.7	107.6*	74.6	37.2*	57.0*
C[C@@H]1CCCCO[C@H](CN(C)C(=O)Nc2ccc(C(F)(F)F)cc2)[C@H](C)CN([C@H](C)CO)C(=O)c2cc(NC(=O)Cc3ccccc3)ccc2O1	?	·	0.3	109.5*	106.6*	14.1	56.2*
COCC#Cc1ccc2c(c1)O[C@H](CN(C)Cc1ccccc1F)[C@H](C)CN([C@@H](C)CO)S2(=O)=O	-24.6	-0.3	-0.7	·	·	·	·
COc1ccc(-c2ccc3c(c2)[C@H]2[C@H](CCN2C(=O)CN2CCOCC2)[C@@H](CO)N3)cc1	90.8	·	-0.2	·	·	·	·
Cc1cccc(C)c1NC(=O)C1CC=CCC1C(=O)O (stereo unspecified)	·	0.2	·	·	·	·	·
O=S(=O)(Cc1ccccc1)N1CCCCN2[C@H](C1)[C@@H](c1ccc(C#Cc3ccccc3)cc1)[C@@H]2CO	100.5*	·	-0.6	104.9*	112.1*	27.4	68.3*
O=C(CN1C(=O)c2ccccc2S1(=O)=O)Nc1ccc(N2CCOCC2)cc1	·	-0.3	·	·	·	·	·
O=C(O)CSc1nc2cc(F)c(F)cc2[nH]1	·	-0.9	·	·	·	·	·
CC(=O)c1cccc(NC(=O)c2ccsc2NC(=O)COc2ccccc2)c1	·	1.9	·	·	·	·	·
CC(=O)Nc1ccc2c(c1)C(=O)N(C)[C@H]1CC[C@@H](CC(=O)NCC3CC3)O[C@@H]1CO2	-21.0	·	-1.5	·	·	·	·
COCC#Cc1ccc2c(c1)O[C@@H](CN(C)Cc1ccc3c(c1)OCO3)[C@@H](C)CN([C@H](C)CO)S2(=O)=O	·	-3.8	1.1	·	·	·	·
CCCN1C[C@@H](C)[C@H](OC)CN(C)C(=O)c2ccc(NC(=O)c3cccc(F)c3)cc2OC[C@H]1C	101.8*	-1.0	0.1	103.7*	62.6	10.5	36.9*
CC(C)CC#Cc1cnc2c(c1)C(=O)N([C@H](C)CO)C[C@H](C)[C@H](CN(C)Cc1cccc(F)c1)O2	?	-0.8	-0.6	107.2*	34.3	-5.6	14.0
COc1ccc(OC)c(N(CC(=O)Nc2ccc(I)cc2C)S(C)(=O)=O)c1	·	-0.4	·	·	·	·	·
COc1ccccc1NC(=O)N1C[C@H]2[C@@H](c3ccccc31)[C@H](CO)N2C(C)=O	27.4	·	0.9	·	·	·	·
CCCC#Cc1ccc([C@H]2[C@@H](C#N)N(C(=O)C3CCCC3)[C@@H]2CO)cc1	102.5*	·	-3.4	100.1*	103.7*	-5.8	15.4
CCc1ccc2oc(-c3cccc(NC(=O)COc4ccccc4)c3)nc2c1	·	0.1	·	·	·	·	·
COc1ccccc1NC(=O)N1CC[C@H]2[C@@H]1c1cc(C#Cc3ccc(F)cc3)ccc1N(C)[C@H]2CO	108.2*	·	0.2	106.0*	116.1*	2.7	5.2
O=C(CN1CCOCC1)N1CC(=O)N2[C@@H](CO)[C@H](c3ccc(/C=C/c4ccccc4)cc3)[C@@H]2C1	·	·	-1.5	·	·	·	·
C[C@H]1CN([C@@H](C)CO)S(=O)(=O)c2ccc(C3=CCCCC3)cc2O[C@@H]1CN(C)C(=O)C1CCCCC1	120.8*	·	0.7	103.0*	98.8*	-12.2	105.0*
C[C@@H]1CCCCO[C@@H](CN(C)C(=O)Nc2cccc3ccccc23)[C@H](C)CN([C@H](C)CO)C(=O)c2cc(NC(=O)Cc3ccccc3)ccc2O1	98.2*	0.9	-3.1	101.9*	108.5*	-28.4	0.9
O=C(Nc1cccc(F)c1)N1CCCCN2[C@H](CO)[C@@H](c3ccc(-c4ccncc4)cc3)[C@@H]2C1	103.0*	·	0.7	113.1*	49.7	36.0*	30.8*
CCCNC(=O)N1CC2(CN(C(=O)C3CCC3)C2)c2c([nH]c3cc(OC)ccc23)[C@H]1CO	·	·	-0.4	·	·	·	·
SMILES	T cruzi growth-1	IDH1 mut inh	GASC1 inh	T cruzi growth-2	T cruzi growth-3	3T3 cytotox	3T3 cytotox 2
CN1c2ccc(Br)cc2[C@H]2[C@H](CCN2C(=O)Nc2cc(F)ccc2F)[C@H]1CO	?	·	0.9	104.5*	40.1	11.2	44.2*
COc1ccc(-c2cc(C)nc(SCC(=O)Nc3cccc(Cl)c3Cl)n2)cc1	·	0.4	·	·	·	·	·
COc1ccc(NC(=O)N(C)C[C@H]2Oc3cc(-c4ccc(C)cc4)ccc3S(=O)(=O)N([C@H](C)CO)C[C@H]2C)cc1	102.0*	0.4	-2.9	103.5*	71.4	1.5	-0.7
CCCC#Cc1ccc2c(c1)O[C@H](CN(C)C(=O)C1CC1)[C@@H](C)CN([C@H](C)CO)S2(=O)=O	71.6	·	-0.7	·	·	·	·
COc1cccc(-c2ccc3c(c2)[C@H]2[C@H](CCN2C(=O)C2CCOCC2)[C@@H](CO)N3)c1	116.2*	·	-1.4	104.8*	73.2	-4.6	-0.8
COc1cccc(-c2ccc([C@@H]3[C@@H](CO)N4CCCCN(C(=O)c5ccc6c(c5)OCO6)C[C@H]34)cc2)c1	92.5	·	-1.7	·	·	·	·
Cc1cccc(-c2ccc([C@@H]3[C@@H](CO)N4C(=O)CN(C(=O)c5ccc6c(c5)OCO6)C[C@H]34)cc2)c1	·	·	-1.2	·	·	·	·
COc1cccc2cc(C(=O)CC3(O)C(=O)N(Cc4ccccc4)c4ccc(Br)cc43)c(=O)oc12 (stereo unspecified)	·	0.4	·	·	·	·	·
C=C1C(=O)O[C@H]2[C@H]1[C@@H](OC(=O)C(C)(O)C(C)Cl)C(OC(C)=O)/C(C(=O)OC)=C\CC[C@@]1(C)O[C@H]21 (stereo partly specified)	·	-0.7	·	·	·	·	·
C[C@H](CO)N1C[C@H](C)[C@H](CN(C)C(=O)C2CCCCC2)Oc2cc(C#CC3CC3)ccc2S1(=O)=O	?	·	-2.3	105.6*	66.7	11.2	27.0
O=C(c1ccccn1)N1CC(=O)N2[C@H](C1)[C@H](c1ccc(C#Cc3ccccc3)cc1)[C@@H]2CO	·	·	-2.0	·	·	·	·
N#C[C@H]1[C@@H](c2ccc(C#CC3(O)CCCC3)cc2)[C@H](CO)N1C(=O)C1CC1	99.7*	·	1.1	104.0*	94.5	8.1	56.0*
C[C@@H]1CN([C@H](C)CO)C(=O)Cc2cc(N(C)C)ccc2O[C@@H]1CN(C)Cc1ccc2c(c1)OCO2	-17.4	-0.5	0.9	·	·	·	·
O=C(CNCCO)Nc1sc2c(c1C(=O)Nc1ccc(Br)cc1)CCC2	·	0.6	·	·	·	·	·
Cc1ccc(-c2cnc3c(c2)C(=O)N([C@@H](C)CO)C[C@@H](C)[C@H](CN(C)CC2CCCC2)O3)cc1	51.8	-1.2	3.7	·	·	·	·
CCn1c(SCC(=O)Nc2ccc3c(c2)OCCO3)nnc1-c1ccccc1	·	-0.2	·	·	·	·	·
